Results collected from several papers.
Compare with care: the assays were run in different laboratories.
Target: Protein kinase C eta type (PRKCH, Homo sapiens, UniProt P24723)

| Compound | test | conditions | remaining binding |
| --- | --- | --- | --- |
| O=C(NCCCN1CCOCC1)c1ccc(Nc2nccc(-c3cc4ccccc4s3)n2)cc1 | binding, competition with immobilised ligand | 1 µM | 84% |
| CCN1CCN(Cc2ccc(C(=O)Nc3ccc(C)c(Oc4ccc5c(c4)CC(=O)N5)c3)cc2C(F)(F)F)CC1 | binding, competition with immobilised ligand | 1 µM | 100% |
| O=C(NCC1CCOCC1)c1n[nH]cc1NC(=O)c1c(F)cccc1F | binding, competition with immobilised ligand | 1 µM | 92% |
| N[C@@H]1CCN(c2nccc(-c3cnn4ncccc34)n2)C1 | binding | 1 µM | 100% |
| COc1cnc(Nc2cccc(S(N)(=O)=O)c2)nc1N1CCN(c2ccccc2)CC1 | binding, competition with immobilised ligand | 1 µM | 100% |
| COc1cc(-c2cn(C3CCc4c(F)cccc4N(CC(F)(F)F)C3=O)nn2)ccc1-n1cnc(C)c1 (stereo not shown) | cell-free assay, competition with immobilised ligand | 1 µM | 100% |
| FC(F)(F)Oc1cccc(-c2cnc3ccc(-c4ccncc4)nn23)c1 | cell-free assay, competition with immobilised ligand | 5 µM | 91% |
| Cc1cnn2ncc(-c3ccnc(N(C)C)n3)c2c1 | binding | 1 µM | 100% |
| O=C(NCCCN1CCOCC1)c1ccc(Nc2ncc(Cl)c(-c3ccc(Cl)s3)n2)cc1 | binding, competition with immobilised ligand | 1 µM | 100% |
| CN(C)CC#Cc1ccc(OCCCc2sc(N3CCc4cccc(C(=O)Nc5nc6ccccc6s5)c4C3)nc2C(=O)O)c(F)c1 | cell-free assay, competition with immobilised ligand | 1 µM | 74% |
| O=C(c1ccc(Nc2ncc(Cl)c(-c3cc4ccccc4s3)n2)cc1)N1CCC(N2CCCC2)CC1 | binding, competition with immobilised ligand | 1 µM | 12% |
| C[C@H]1CCN(c2nccc(-c3cnn4ncccc34)n2)C1 | binding | 1 µM | 93% |
| CCS(=O)(=O)c1cc2cc(C[C@@](O)(CC(C)(C)c3ccc(F)cc3C(N)=O)C(F)(F)F)[nH]c2cn1 | cell-free assay, competition with immobilised ligand | 1 µM | 100% |
| Nc1ncc2c(n1)-c1c([nH]c3ccc(C#CC4CC4)cc13)CCCC2 | binding, competition with immobilised ligand | 1 µM | 100% |
| COc1ccnn2ncc(-c3ccnc(N(C)C)n3)c12 | binding | 1 µM | 92% |
| C[C@@H]1CN(c2cc(-c3n[nH]c4ccc(OC5(C)CC5)cc34)ncn2)C[C@H](C)O1 | cell-free assay, competition with immobilised ligand | 0.1 µM | 92% |
| CN(C)c1ncc(F)c(-c2cnn3ncccc23)n1 | binding | 1 µM | 100% |
| O=C(Nc1cnc(Oc2ccc(F)cc2)nc1)N1CCc2ncccc2[C@@H]1c1ccc(F)cc1 | cell-free assay, competition with immobilised ligand | 1 µM | 76% |
| CN(C)c1nccc(-c2cnn3ncccc23)n1 | binding | 1 µM | 100% |
| CN(C)c1ncnc(-c2ccc3nc(Nc4cc(CN5CCN(C(=O)CC(F)(F)F)CC5)ccn4)[nH]c3c2)c1Cl | cell-free assay, competition with immobilised ligand | 1 µM | 100% |
| CC1CCCN1c1nccc(-c2cnn3ncccc23)n1 (stereo not shown) | binding | 1 µM | 100% |
| C=CC(=O)N1CCC(C(=O)NCC(=O)N2CCN(c3nc(-c4cnc(N)nc4C(F)F)nc(N4CCOCC4)n3)CC2)CC1 | binding, competition with immobilised ligand | 1 µM | 100% |
